# Measured values from PubChem BioAssay AID2648 (Johns Hopkins Ion Channel Center, 2010).
# Hit rate of the full screen: of about 310,000 compounds, about 1,100 (0.35%) were called active.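 How the source made its calls: active means fluorescence ratio B-score, a plate-corrected score, at least three library SD, with initial intensity B-score within 5 SD; inactive means the rest.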 The sample as a whole holds a higher share of actives than the screen did.
# Target: Potassium voltage-gated channel subfamily KQT member 1 (Homo sapiens) (UniProt P51787)
# Sequence (P51787 whole entry, looked up): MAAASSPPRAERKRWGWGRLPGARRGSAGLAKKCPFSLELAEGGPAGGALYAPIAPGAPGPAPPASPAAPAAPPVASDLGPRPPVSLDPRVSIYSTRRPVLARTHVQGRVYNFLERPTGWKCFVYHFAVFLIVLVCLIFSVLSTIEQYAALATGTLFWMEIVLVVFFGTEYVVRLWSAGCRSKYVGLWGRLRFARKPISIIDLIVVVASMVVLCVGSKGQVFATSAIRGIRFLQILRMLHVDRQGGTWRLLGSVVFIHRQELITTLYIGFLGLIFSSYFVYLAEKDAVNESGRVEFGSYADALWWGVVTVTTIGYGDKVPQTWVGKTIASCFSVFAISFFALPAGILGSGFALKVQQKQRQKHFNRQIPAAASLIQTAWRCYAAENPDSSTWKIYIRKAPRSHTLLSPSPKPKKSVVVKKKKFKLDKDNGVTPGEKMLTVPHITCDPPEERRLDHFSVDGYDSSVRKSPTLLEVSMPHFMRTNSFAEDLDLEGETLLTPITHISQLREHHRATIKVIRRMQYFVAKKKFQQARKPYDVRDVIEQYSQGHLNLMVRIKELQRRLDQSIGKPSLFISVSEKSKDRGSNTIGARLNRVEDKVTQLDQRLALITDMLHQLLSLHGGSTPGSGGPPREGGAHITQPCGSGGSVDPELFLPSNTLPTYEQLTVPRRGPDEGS
# Test: human KCNQ1 current enhancers – cell-based, thallium flux, high-throughput, primary screen (AID 2648)
# Conditions: CHO-K1 KCNQ1, thallium flux FluxOR fluorescence, at 10 µM; stronger effect = higher value
# Summary of the method: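 Test system: CHO-K1 cells stably expressing KCNQ1 / Medium: assay buffer / Also added: depolarizing K+/Tl+ stimulus, K2SO4 and Tl2SO4 each 12.5 mM in 5x stock / Incubation: 90 min dye loading and 20 min compound exposure, both at room temperature / Signal: thallium influx via FluxOR fluorescence, kinetic imaging / Evaluation: B score of baseline-normalized fluorescence ratio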
row,SMILES,B-score
1,COC(=O)c1sccc1NC(=O)COc1ccc(Cl)cc1,inactive
2,COC(=O)Cn1c2ccc(C)cc2c2nc(C)sc21,inactive
3,CCOc1ccc(Br)cc1S(=O)(=O)Nc1cccc(S(=O)(=O)N(CC)CC)c1,inactive
4,CC1=C/C(=N\OS(=O)(=O)c2ccccc2)C=CC1=O,9 (active)
5,Oc1c(Cl)cc(Cl)cc1/C=N/c1ncn[nH]1,9 (active)
6,CCO[C@H]1OC(C(=O)Nc2ccccc2)=C[C@@H](C2CC2)[C@@H]1CCCO,inactive
7,CCCc1nc2sc3c(c2c(=O)n1NC(=O)CCCl)CCCC3,inactive
8,O=C(C1=C(O)C(=O)N(CCOCCO)C1c1ccccn1)c1cccs1 (configuration not stated),inactive
9,Oc1c(Cl)cc(Cl)c(Cl)c1Cc1c(O)c(Cl)cc(Cl)c1Cl,87 (active)
10,CN(CC(=O)Nc1ccc(Cl)cc1)C(=O)CNC(=O)c1ccc2ccccc2c1,inactive
11,O=C(Nc1ccc2ccccc2c1)/C(=C/c1cccc(Br)c1)NC(=O)c1ccco1,inactive
12,O=C(N1CCCCC1)N1CCN(C(=O)N2CCCCC2)CC1,10 (active)
13,Cc1ccc(CNC(=O)[C@@H](NC(=O)Cc2ccccc2)C(C)C)cc1,inactive
14,CC(=O)N(CCCN(C)C)c1nc2ccc(C)cc2s1,inactive
15,CCOC(=O)N1CCN(C(=O)C(C)NC(=O)c2ccco2)CC1 (configuration not stated),inactive
16,Cc1oc2cc3oc(=O)ccc3cc2c1C,inactive
17,COc1ccc(OC)c(CCNC(=O)c2nn(C)c3c2CS(=O)(=O)c2ccccc2-3)c1,inactive
18,CCN(CC)N=Nc1cccc(NC(C)=O)c1,inactive
19,CC(=O)Nc1ccc(S(=O)(=O)N2CCC(C(=O)NC3CC3)CC2)cc1,inactive
20,CCCCn1c(=S)[nH]c2ccccc2c1=O,18 (active)
21,O=C(Nc1cccc(Cl)c1)Nc1nnc(-c2ccccc2)o1,inactive
22,Cc1ccc(C(=O)NNC(=O)C(C)Oc2ccc3ccccc3c2)o1 (configuration not stated),inactive
23,CCCCNC(=O)CCn1c(=S)[nH]c2cc3c(cc2c1=O)OCO3,inactive
24,COC(=O)C1CCN(C(=O)c2ccc3oc(Cc4ccc(Cl)cc4)nc3c2)CC1,inactive

row,SMILES,B-score
1,CCOC(=O)CN(C(=O)COc1nc(-c2ccccc2)cc(C)c1C#N)c1ccc(F)cc1,inactive
2,CN(c1ccccn1)c1ncnc2[nH]ncc12,inactive
3,FC(F)(F)c1ccc(CN2C[C@@H]3C(c4ccccc4)C4(c5ccccc5)CC3(C4)[C@H]2c2ccccc2)cc1 (some centres not stated),inactive
4,Cc1cccc(/C(N)=N/OC(=O)c2ccccc2Cl)c1,inactive
5,COC(=O)Cc1cnc(NC(=O)CSc2nc(C(C)C)cc(=O)[nH]2)s1,inactive
6,O=C(Nc1ccc(F)c([N+](=O)[O-])c1)C1CCCO1 (configuration not stated),inactive
7,CCOC(=O)C1=C(C)Nc2sc(C(=O)c3ccc(Br)cc3)c(N)c2C1c1ccc(C(=O)OC)cc1 (configuration not stated),inactive
8,O=c1[nH]cnc2c1c(-c1ccccc1)cn2-c1ccc(F)cc1,inactive
9,Cc1ccn2c(=O)c(C(=O)NCCC3=CCCCC3)c(O)nc2c1,inactive
10,Cc1ccc(O)c(NC(=O)COc2cc(C)ccc2C)c1,inactive
11,Cc1ccc(N(CC(=O)NC2CCCCC2)C(=O)CCCC(=O)Nc2ccccn2)c(C)c1,inactive
12,O=C1NC(c2ccccc2)CCC1(Cl)Cl (configuration not stated),inactive
13,N#Cc1nc(N)nc(N(c2ccccc2)c2ccccc2)n1,inactive
14,CC1CCN(c2ccc(-c3ccc(NC(=O)c4ccco4)cc3)nn2)CC1,inactive
15,O=c1c(-c2cccc(Cl)c2)c[nH]n1-c1ccccc1,inactive
16,COc1ccc(/C=C2/S/C(=N/N=C3\CC4CCC3(C)C4(C)C)NC2=O)cc1 (configuration not stated),23 (active)
17,COc1ccc(C(=O)NNC(=S)NC(=O)c2ccccc2)cc1,10 (active)
18,COc1ccc(C(=O)NC(=S)NNC(=O)c2c(-c3ccccc3)noc2C)cc1,inactive
19,C/C(=N/NC(=S)Nc1ccccc1)c1ccc2c(c1)OCO2,inactive
20,O=C(Oc1ccc(Br)cc1)c1cccnc1,inactive
21,CCCCn1c(=S)[nH]c2ncccc2c1=O,10 (active)
22,Cc1cccc(NC(=O)c2ccc([N+](=O)[O-])o2)c1,inactive
23,Cc1cccc(C(=O)NCCCN(C)CCCNC(=O)c2cccc(C)c2)c1,inactive
24,CCOC(=O)c1c(NC(=S)Nc2ccccc2)sc2c1CCN(C)C2,inactive

row,SMILES,B-score
1,COc1cccc2sc(Nc3nc(C)c(C(C)=O)s3)nc12,inactive
2,COc1cc(Br)cc(/C=N/c2ncn[nH]2)c1O,12 (active)
3,CN(/N=C/c1ccccc1)C(=S)c1ccccc1,inactive
4,COC(=O)c1sccc1NC(=O)CSc1ccccc1NS(=O)(=O)c1cc(Cl)ccc1Cl,12 (active)
5,c1ccc(NCc2cccc3ccccc23)nc1,inactive
6,Cc1cccc(C(=O)Nc2ccc(C(=O)/C=C/c3cccs3)cc2)c1,inactive
7,CCCCNC(=O)c1ccc(-n2c(=S)[nH]c3ccccc3c2=O)cc1,inactive
8,O=S(=O)(Nc1cccc(-c2ccc(N3CCOCC3)nn2)c1)c1ccc(Cl)c(Cl)c1,inactive
9,Cc1cccc(-n2c(C)cc(/C=N/NC(N)=S)c2C)c1,8 (active)
10,O=C(Nc1cccn(Cc2ccccc2Cl)c1=O)NC1CCCCC1,inactive
11,CCCCNC(=O)CN1C(=O)NC(Cc2ccccc2)(Cc2ccccc2)C1=O,inactive
12,CCOC(=O)c1c(C)nn(-c2ncccc2NC(=O)CCC(=O)O)c1C,inactive
13,CCOc1ccc(N=C2NC(=O)S/C2=C\c2ccc(O)cc2)cc1,inactive
14,CN(Cc1cccs1)C(=O)Cc1c[nH]c2ccccc12,inactive
15,CCOC(=O)c1ccc(Nc2cc3ccccc3c(=O)[nH]2)cc1,inactive
16,COc1cccc2sc(N(CCCN(C)C)C(=O)CCS(=O)(=O)c3ccccc3)nc12,8 (active)
17,Cc1cccc(NC(=O)NC(=S)NC(=O)c2ccccc2)c1,inactive
18,O=C(Nc1nnc(-c2ccc(Cl)cc2)o1)c1ccccc1Br,8 (active)
19,CCCCC(=O)Nc1ccc2c(c1)C(=O)NC2=O,inactive
20,Cc1ccc(-n2c(C)cc(/C=N\NC(=O)CC(=O)NC(C)C)c2C)cc1,inactive
21,NC(=O)c1c(Nc2nc3c(F)cccc3s2)sc2c1CCCC2,inactive
22,CSc1ncccc1C(=O)Nc1ccc(C)cn1,inactive
23,CCC1(C)Cc2c(sc3[nH]c(=S)n(Cc4ccccc4)c(=O)c23)CO1 (configuration not stated),57 (active)
24,Cc1cc(Nc2cc(N3CCN(C)CC3)nc(Sc3ccc(NC(=O)C4CC4)cc3)n2)n[nH]1,7 (active)
